Compounds with a hit are over-represented: about 1.6% of the library has one in this group of screens.
PHOSPHO1 block – PubChem AID 1565. recombinant PHOSPHO1, absorbance phosphatase assay. inhibition, % at 13.3 µM. 1.1% of 290,000 active; in the data active = inhibition above about 60%
ABCB1 inh – ABCB1 efflux pump inhibitors, primary screen, cell-based, multiplex, flow cytometry, ABCG2 counter-screen | inhibition, % at 6.6 µM | ATP-dependent translocase ABCB1 (Homo sapiens), P08183 | CCRF-Adr cells, JC-1 efflux | 0.067% of 190,000 active | AID 1326, 2008; in the data active = inhibition above about 40%;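 note: 0% = vehicle and 100% = reference inhibitor; higher value means more JC-1 retained so stronger ABCB1 efflux block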
HSV replic up – enhancers of HSV replication in host cells, fold increase, host cell viability. HSV replication augmentation in cells. maximum fold increase. 0.005% of 220,000 active; in the data active = maximum fold increase above about 1.5; tested in PC3 cells
NCF1 inh – p47phox/p22phox peptide binding inhibitors, primary screen, biochemical, uHTS, NADPH oxidase regulatory subunit; Neutrophil cytosol factor 1 (Homo sapiens), P14598; fluorescence polarization, 2 h; inhibition, % at 24.7 µM; 0.53% of 220,000 active; AID 1274, 2008;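 active = inhibition above about 30%, limit read from the data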;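 note: 0% = p47phox with labelled peptide and 100% = labelled peptide alone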
PKD1 kinase inh – inhibitors of human PKD1 kinase, biochemical, fluorescence polarization; Serine/threonine-protein kinase D1 (Homo sapiens), Q15139; PKD1 kinase fluorescence polarization assay; inhibition, % (concentration not given with the values); 0.056% of 200,000 active; AID 797, 2007; in the data active = inhibition above about 50%
ABCG2 block – ABCG2 efflux pump inhibitors, primary screen, multiplex with ABCB1, IgMXP3 cells, flow cytometry; Broad substrate specificity ATP-binding cassette transporter ABCG2 (Homo sapiens), Q9UNQ0; JC-1 efflux; inhibition, % at 6.6 µM; 0.1% of 190,000 active; AID 1325, 2008;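 active = inhibition above 80%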;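 note: 0% = DMSO and 100% = nicardipine control wells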
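Incubation: cells with compound and JC-1, 10 min at 25 °C, rotating, no wash / Test system: IgMXP3 (ABCG2) plus far-red-tagged CCRF-Adr (ABCB1) cells / Compound dosing: one concentration, 6.6 µM final / Also added: JC-1 fluorescent substrate / Evaluation: efflux inhibition in percent versus controls / Detection: flow cytometry, 530 nm JC-1 signal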
The depositor's hits bear a star.

For c1ccc(CCn2cnc3ccccc32)cc1 the results were PHOSPHO1 block 16, ABCB1 inh 1, HSV replic up inactive, NCF1 inh 0, PKD1 kinase inh 9 and ABCG2 block 3.
`CCCNc1nc(C)cc(-c2cc(C(=O)NC3CCCC3)on2)n1` gave PHOSPHO1 block 26, HSV replic up inactive and NCF1 inh -15.
Screening COc1ccc(C)cc1S(=O)(=O)N1CCC(C(=O)NC2CCCC2)CC1 returned PHOSPHO1 block 18.
Screening COc1cccc(NC(=S)NNC(=O)C(C)n2nc(C)c([N+](=O)[O-])c2C)c1 (stereo not drawn) returned PHOSPHO1 block 20, ABCB1 inh 0, HSV replic up inactive, NCF1 inh -5, PKD1 kinase inh -16 and ABCG2 block 1.
For O=c1c2ccccc2sn1-c1nccs1 the results were PHOSPHO1 block 53, ABCB1 inh 0, HSV replic up inactive, NCF1 inh 104*, PKD1 kinase inh -1 and ABCG2 block 0.
For CCOC(=O)CSc1nnc(SCCN2C(=O)c3ccccc3C2=O)s1 the results were PHOSPHO1 block 73*, ABCB1 inh 0, NCF1 inh -3, PKD1 kinase inh -2 and ABCG2 block 3.
For CC(=O)Nc1ccc(SCC(=O)Nc2cc(C)on2)cc1 the results were PHOSPHO1 block 4, ABCB1 inh 1, HSV replic up inactive, NCF1 inh -8, PKD1 kinase inh -5 and ABCG2 block 6.
For CCNC(=S)NNC(=O)c1cc(-c2cccc(OCC)c2)nc2ccccc12 the results were PHOSPHO1 block 43, ABCB1 inh 0, HSV replic up inactive, NCF1 inh -21, PKD1 kinase inh -7 and ABCG2 block 0.
`Cc1c(C(=O)NCc2ccccn2)oc2ccc(S(=O)(=O)N3CCOCC3)cc12` gave PHOSPHO1 block 34, ABCB1 inh 0, NCF1 inh 50*, PKD1 kinase inh -2 and ABCG2 block 1.
`CCn1c(SCc2ccc(Cl)c(Cl)c2)nnc1C(C)NC(=O)c1ccc(OC)cc1` (stereo not drawn) gave PHOSPHO1 block -17, ABCB1 inh 6, HSV replic up inactive, NCF1 inh -2, PKD1 kinase inh -17 and ABCG2 block 27.
For Cc1ccc(C)c(CN2CCSCC2)c1 the results were PHOSPHO1 block -3.
Screening Brc1ccc2c(c1)C(c1cccs1)=NNC(c1cccnc1)=N2 returned PHOSPHO1 block 33, ABCB1 inh 0, HSV replic up inactive, NCF1 inh -9, PKD1 kinase inh 16 and ABCG2 block 2.
COC(=O)c1ccc(CN2C(=O)NC3(CCCCC3C)C2=O)o1 (stereo not drawn) was read as PHOSPHO1 block 70*, ABCB1 inh 0, HSV replic up inactive, NCF1 inh -3, PKD1 kinase inh -2 and ABCG2 block -1.
For Cc1cc(Cl)c(OCCCN(C)C)c(Br)c1 the results were PHOSPHO1 block 63*, ABCB1 inh 0, HSV replic up inactive, NCF1 inh -2, PKD1 kinase inh -6 and ABCG2 block 2.
`Cc1ccc(-n2cc(-c3ccccc3)c3c(NN4CCOCC4)ncnc32)cc1` gave PHOSPHO1 block -26, ABCB1 inh 3, HSV replic up inactive, NCF1 inh 94*, PKD1 kinase inh 1 and ABCG2 block 6.
`CNc1cccc2c1C(=O)c1ccccc1C2=O` gave PHOSPHO1 block 9, ABCB1 inh 1, HSV replic up inactive, NCF1 inh 1, PKD1 kinase inh 7 and ABCG2 block 63.
`C/C(N)=C(/C#N)C(=O)COC(=O)c1ccc(OCC2CCCO2)cc1` (stereo not drawn) gave PHOSPHO1 block 11.
`O=C(COc1cccc2cccnc12)NNC(=O)Nc1ccccc1` gave PHOSPHO1 block 61*, ABCB1 inh 0, HSV replic up inactive, NCF1 inh -2, PKD1 kinase inh -4 and ABCG2 block 2.
`CCCCC1(C)OC(=O)C(=Cc2ccc(N(CC)CC)cc2)C(=O)O1` (stereo not drawn) gave PHOSPHO1 block 47, ABCB1 inh 1, HSV replic up inactive, NCF1 inh -73, PKD1 kinase inh -11 and ABCG2 block 2.
CCN(Cc1cnn(C)c1)C(=O)c1cc(COc2ccc(F)cc2F)on1 was read as PHOSPHO1 block 34, HSV replic up inactive and NCF1 inh 5.
For O=C(C1CCCN(Cc2cccnc2)C1)N1CCCCC1 (stereo not drawn) the results were PHOSPHO1 block 2, ABCB1 inh 2, HSV replic up inactive, NCF1 inh -9, PKD1 kinase inh 6 and ABCG2 block 19.
For CC(=O)NCCc1nc2ccccc2[nH]1 the results were PHOSPHO1 block -3, ABCB1 inh 1, HSV replic up inactive, NCF1 inh -20, PKD1 kinase inh 8 and ABCG2 block 2.
For N#CCCn1cc(C=C(C#N)C#N)c(-c2ccc(Cl)cc2)n1 the results were PHOSPHO1 block 60*, ABCB1 inh 0, HSV replic up inactive, NCF1 inh 5, PKD1 kinase inh 0 and ABCG2 block 11.
`COc1ccccc1CNC(=O)c1ccc2c(=O)n3c(nc2c1)CCCCC3` gave PHOSPHO1 block 65*.
For Cc1ccc(C23CC4CC(CC(CN)(C4)C2)C3)cc1 the results were PHOSPHO1 block 60*, ABCB1 inh 1, HSV replic up inactive, NCF1 inh -4, PKD1 kinase inh 4 and ABCG2 block 5.
`Cc1cccc(NNC(=S)Nc2c(C)cccc2C)c1` gave PHOSPHO1 block 31.
For O=C(NCCN1CCOCC1)/C(=C\c1ccc(F)cc1)NC(=O)c1ccccc1 the results were PHOSPHO1 block 24.
`Cc1cc(C(=O)CSc2n[nH]c(N)n2)c(C)n1-c1ccccc1` gave PHOSPHO1 block 95*, ABCB1 inh 0, HSV replic up inactive, NCF1 inh -19, PKD1 kinase inh -5 and ABCG2 block 1.
Screening CCOc1ccc(C2CC(=O)n3nc(C45CC6CC(CC(C6)C4)C5)nc3S2)cc1OC (stereo not drawn) returned PHOSPHO1 block 84*, ABCB1 inh 0, HSV replic up inactive, NCF1 inh -12, PKD1 kinase inh -4 and ABCG2 block 2.
For O=c1c2ccccc2sn1-c1ccc(S(=O)(=O)N2CCCC2)cc1 the results were PHOSPHO1 block -18, ABCB1 inh -4, HSV replic up inactive, NCF1 inh 30*, PKD1 kinase inh -16 and ABCG2 block -11.
For O=C(COC(=O)c1cccs1)Nc1ccccc1[N+](=O)[O-] the results were PHOSPHO1 block 9, ABCB1 inh 2, HSV replic up inactive, NCF1 inh -5, PKD1 kinase inh 0 and ABCG2 block 21.
Screening COCCCn1c(SCc2nnc(-c3ccc(OC)c(OC)c3)o2)nc2ccccc2c1=O returned PHOSPHO1 block -6, ABCB1 inh 4, HSV replic up inactive, NCF1 inh -6, PKD1 kinase inh -6 and ABCG2 block 17.

High-throughput results: PubChem, several laboratories
